Laboratory results taken from ChEMBL document CHEMBL4765431, “Novel phthalide derivatives: Synthesis and anti-inflammatory activity in vitro and in vivo” (Eur J Med Chem, 2020).
Calls of active or inactive are those of the source. No cut-off for these calls is given here.

How the values were obtained:
Rattus norvegicus [1] = assay: Antiarthritic activity in Sprague-Dawley rat model of arthritis assessed as decrease in CFA-induced synovial hyperplasia at 60 mg/kg, ig administered daily for 28 days starting from 14 days post-immunization and measured every 3 days by H and E staining based histopathological analysis; format: functional, organism-based; settings: time 28.0 day
Rattus norvegicus [2] = assay: Antiarthritic activity in Sprague-Dawley rat model of CFA-induced arthritis assessed as intact joint cavity at 60 mg/kg, ig administered daily for 28 days starting from 14 days post-immunization and measured every 3 days by H and E staining based histopathological analysis; format: functional, organism-based; settings: time 28.0 day
RAW264.7 [3] = assay: Cytotoxicity against mouse RAW264.7 cells assessed as reduction in cell viability incubated for 24 hrs in presence of LPS by MTT assay; format: cell-based; settings: RAW264.7, 24 h
RAW264.7 [4] = assay: Cytotoxicity against mouse RAW264.7 cells assessed as reduction in cell viability incubated for 24 hrs in absence of LPS by MTT assay; format: cell-based; settings: RAW264.7, 24 h
RAW264.7 [5] = assay: Cytotoxicity against mouse RAW264.7 cells assessed as reduction in cell viability at 20 uM incubated for 24 hrs by MTT assay; format: cell-based; settings: raw264.7, 24 h
Procedure, shortened: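 RAW264.7 cells (1 × 10^4/well, used 24 h after seeding) exposed to 20 µM for 24 h. MTT (5 mg/mL stock) added for 4 h, supernatant removed, crystals dissolved in DMSO with 10–15 min shaking, absorbance at 492 nm.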

RAW264.7 [6] = assay: Antiinflammatory activity in mouse RAW264.7 cells assessed as inhibition of LPS-induced nitric oxide production at 10 uM preincubated for 1 hr followed by LPS stimulation and measured after 24 hrs by Griess reagent-based assay relative to control; format: functional; settings: time 25 hrs
Procedure, shortened: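 RAW264.7 cells (7 × 10^4/well, used 24 h after seeding) in DMEM with 10% heat-inactivated FBS, 37 °C, 5% CO2. Pretreated 1 h with compound (10 µM screen; 0.625–10 µM dose series), then LPS 0.5 µg/mL for 24 h. Supernatant mixed 1:1 with Griess reagent, 15 min at room temperature, absorbance read at […].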

RAW264.7 [7] = assay: Antiinflammatory activity in mouse RAW264.7 cells assessed as inhibition of LPS-induced nitric oxide production preincubated for 1 hr followed by LPS stimulation and measured after 24 hrs by Griess reagent-based assay; format: functional, cell-based

Row | SMILES | Activity (Rattus norvegicus [1]) | Activity (Rattus norvegicus [2]) | IC50 (RAW264.7 [3]) [µM] | IC50 (RAW264.7 [4]) [µM] | Activity (RAW264.7 [5]) | inhibition at 10 µM (RAW264.7 [6]) [%] | IC50 (RAW264.7 [7]) [µM]
1 | COC1=C[C@@H]2[C@@H]3Cc4ccc(OC)c(O)c4[C@]2(CCN3C)CC1=O | Active | Active | – | – | – | – | –
2 | O=C1OC(Cc2nc(-c3ccc(Oc4ccccc4)cc3)no2)c2ccccc21 (stereo unspecified) | – | – | > 40 | > 40 | Non-Toxic | 10 | > 10
3 | O=C1OC(Cc2nc(Cc3ccccc3)no2)c2ccccc21 (stereo unspecified) | – | – | > 40 | > 40 | Non-Toxic | 25.1 | > 10
4 | COc1ccc2c(c1)c(CC(=O)O)c(C)n2C(=O)c1ccc(Cl)cc1 [INDOMETHACIN] | – | – | > 40 | > 40 | – | 61.6 | > 10
5 | COc1cc(OC)c2c(c1)C(C(O)c1ccc(OCc3ccccc3)cc1)OC2=O (stereo unspecified) | – | – | > 40 | > 40 | Non-Toxic | 41.2 | > 10
6 | COc1cc(OC)c2c(c1)C(C(O)c1ccc(OCc3ccc(OC(F)F)cc3)cc1)OC2=O (stereo unspecified) | – | – | > 40 | > 40 | Non-Toxic | 67.6 | 5.03
7 | COc1cc(OC)c2c(c1)C(C(O)c1ccc(OCc3ccc(C)cc3)cc1)OC2=O (stereo unspecified) | – | – | > 40 | > 40 | Non-Toxic | 82.1 | 3.12
8 | O=C1OC(Cc2nc(-c3ccc(-c4ccccc4)cc3)no2)c2ccccc21 (stereo unspecified) | – | – | > 40 | > 40 | Non-Toxic | 25.2 | > 10
9 | CCCOc1ccc(C(O)C2OC(=O)c3c(OC)cc(OC)cc32)cc1 (stereo unspecified) | – | – | > 40 | > 40 | Non-Toxic | 53.2 | 9.26
10 | COc1cc(OC)c2c(c1)C(C(O)c1ccc(OCC3CCCCC3)cc1)OC2=O (stereo unspecified) | – | – | > 40 | > 40 | Non-Toxic | 27.4 | > 10
11 | COc1cc(OC)c2c(c1)/C(=C/c1ccc(OCc3ccc(F)cc3)cc1)OC2=O | – | – | > 40 | > 40 | Non-Toxic | 48.2 | > 10
12 | COc1cc(OC)c2c(c1)C(C(O)c1ccc(OCCOc3ccccc3)cc1)OC2=O (stereo unspecified) | – | – | > 40 | > 40 | Non-Toxic | 41.2 | > 10
13 | COCCCCOc1ccc(C(O)C2OC(=O)c3c(OC)cc(OC)cc32)cc1 (stereo unspecified) | – | – | > 40 | > 40 | Non-Toxic | 50.3 | 8.21
14 | COc1cc(OC)c2c(c1)C(C(O)c1ccc(OCc3ccc(Cl)cc3)cc1)OC2=O (stereo unspecified) | – | – | > 40 | > 40 | Non-Toxic | 75.1 | 4.32
15 | COc1cc(OC)c2c(c1)C(C(O)c1ccc(OCc3ccc(OC(F)(F)F)cc3)cc1)OC2=O (stereo unspecified) | – | – | > 40 | > 40 | Non-Toxic | 62.8 | 8.14
